Assay results from ChEMBL document CHEMBL4393716, “5-Chlorobenzofuran-2-carboxamides: From allosteric CB1 modulators to potential apoptotic antitumor agents” (Eur J Med Chem, 2019).

Columns and labels:
A549 = assay: Antiproliferative activity against human A549 cells assessed as growth inhibition incubated for 48 hrs by MTT assay; type: functional; conditions: A549, 48 h
Outline: (§1)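 MTT viability assay run on four human cancer lines: A549 (lung), MCF-7 (breast), Panc-1 (pancreatic) and HT29 (colon). GI50 derived per cell line from the MTT readout, following a previously reported protocol.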

MCF7 [1] = assay: Antiproliferative activity against human MCF7 cells assessed as growth inhibition incubated for 48 hrs by MTT assay; type: functional; conditions: MCF7, 48 h; outline: as §1
PANC-1 = assay: Antiproliferative activity against human PANC1 cells assessed as growth inhibition incubated for 48 hrs by MTT assay; type: functional; conditions: PANC-1, 48 h; outline: as §1
HT-29 = assay: Antiproliferative activity against human HT-29 cells assessed as growth inhibition incubated for 48 hrs by MTT assay; type: functional; conditions: HT-29, 48 h; outline: as §1
[2] = Cytotoxicity against human MCF10A cells assessed as reduction in cell viability at 50 uM incubated for 4 days by MTT assay; type: cell-based, MCF-10A
Outline: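 Non-tumorigenic human mammary epithelial MCF-10A cells were exposed to compounds for 4 days. Viability was read by MTT reduction and expressed as percent viable cells.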

MCF7 [3] = assay: Induction of apoptosis in human MCF7 cells assessed as activation of caspase-3 level incubated for 24 hrs by enzyme assay relative to control; type: functional
Outline: (§2)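 MCF-7 breast cells (ATCC) were grown in RPMI 1640 with 10% FBS at 37 °C, then treated with compounds. Active caspase-3, -8 or -9 protein was quantified (pg/mL) and expressed as fold over untreated control cells.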

MCF7 [4] = assay: Induction of apoptosis in human MCF7 cells assessed as activation of caspase-8 level incubated for 24 hrs by enzyme assay relative to control; type: functional; outline: as §2
MCF7 [5] = assay: Induction of apoptosis in human MCF7 cells assessed as activation of caspase-9 level incubated for 24 hrs by enzyme assay relative to control; type: functional; outline: as §2
MCF7 [6] = assay: Induction of apoptosis in human MCF7 cells assessed as activation of cytochrome C level incubated for 24 hrs by enzyme assay relative to control; type: functional
Outline: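 MCF-7 cells (ATCC) were cultured in RPMI 1640 plus 10% fetal bovine serum at 37 °C and stimulated with compounds. Cytochrome C level was measured and reported as fold over untreated control.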

MCF7 [7] = assay: Induction of apoptosis in human MCF7 cells assessed as increase in Bax level incubated for 24 hrs by RT-PCR relative to control; type: functional
MCF7 [8] = assay: Induction of apoptosis in human MCF7 cells assessed as decrease in Bcl2 level incubated for 24 hrs by RT-PCR relative to control; type: functional
MCF7 [9] = assay: Induction of apoptosis in human MCF7 cells assessed as early apoptotic cells at 0 to 8 umol/L incubated for 24 hrs by annexin-V FITC and propidium iodide staining based flow cytometry analysis (reference value: 0.88 %); type: functional
Outline: (§3)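 MCF-7 cells were stained with annexin-V-FITC and propidium iodide and analysed by flow cytometry. Cells were classed as early apoptotic, late apoptotic or necrotic.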

MCF7 [10] = assay: Induction of apoptosis in human MCF7 cells assessed as late apoptotic cells at 0 to 8 umol/L incubated for 24 hrs by annexin-V FITC and propidium iodide staining based flow cytometry analysis (reference value: 0.37%); type: functional; outline: as §3
MCF7 [11] = assay: Induction of apoptosis in human MCF7 cells assessed as necrotic cells at 0 to 8 umol/L incubated for 24 hrs by annexin-V FITC and propidium iodide staining based flow cytometry analysis (reference value: 0.68 %); type: functional; outline: as §3
MCF7 [12] = assay: Cell cycle arrest in human MCF7 cells assessed as accumulation in pre G phase incubated for 24 hrs by annexin-V FITC and propidium iodide staining based flow cytometry analysis (reference value: 1.93 %); type: functional
MCF7 [13] = assay: Cell cycle arrest in human MCF7 cells assessed as accumulation in G0/G1 phase incubated for 24 hrs by annexin-V FITC and propidium iodide staining based flow cytometry analysis (reference value: 53.71 %); type: functional
MCF7 [14] = assay: Cell cycle arrest in human MCF7 cells assessed as accumulation in G2/M phase incubated for 24 hrs by annexin-V FITC and propidium iodide staining based flow cytometry analysis (reference value: 8.87 %); type: functional
MCF7 [15] = assay: Cell cycle arrest in human MCF7 cells assessed as accumulation in S phase incubated for 24 hrs by annexin-V FITC and propidium iodide staining based flow cytometry analysis (reference value: 37.42 %); type: functional

SMILES	GI50 (A549)	GI50 (MCF7 [1])	GI50 (PANC-1)	GI50 (HT-29)	viability at 96 h, 50 µM [2]	fold change (FC) (MCF7 [3])	fold change (FC) (MCF7 [4])	fold change (FC) (MCF7 [5])	fold change (FC) (MCF7 [6])	fold change (FC) (MCF7 [7])	fold change (FC) (MCF7 [8])	Activity (MCF7 [9])	Activity (MCF7 [10])	Activity (MCF7 [11])	Activity (MCF7 [12])	Activity (MCF7 [13])	Activity (MCF7 [14])	Activity (MCF7 [15])
CCc1c(C(=O)NCCc2ccc(N3CCCCC3)cc2)oc2ccc(Cl)cc12	4.5 µM	3.6 µM	4.6 µM	4.8 µM	82%	5.71												
CCc1c(C(=O)N2CCC(Cc3ccccc3)CC2)oc2ccc(Cl)cc12	27.9 µM	26.5 µM	33.7 µM	27.8 µM	90%													
CCc1c(C(=O)N2CCN(c3ccccc3)CC2)oc2ccc(Cl)cc12	14.7 µM	13.6 µM	13.8 µM	13.8 µM	82%													
Cc1c(C(=O)NCCc2ccc(N3CCCCC3)cc2)oc2ccc(Cl)cc12	4.4 µM	4.9 µM	4.1 µM	4.9 µM	79%	4.83												
Cc1c(C(=O)NCCc2ccccc2)oc2ccc(Cl)cc12	11.4 µM	12.9 µM	12.5 µM	12.2 µM	87%													
Cc1c(C(=O)NCCc2ccc(N3CCOCC3)cc2)oc2ccc(Cl)cc12	3.5 µM	3.1 µM	3.3 µM	3.9 µM	84%	5.9	5.23	13.58	11.26	19.7	2.56							
Cc1c(C(=O)NCCc2ccc(N3CCCC3)cc2)oc2ccc(Cl)cc12	5.2 µM	4.9 µM	4.8 µM	4.9 µM	89%													
CCc1c(C(=O)NCCc2ccccc2)oc2ccc(Cl)cc12	6 µM	7.5 µM	8.3 µM	7.7 µM	89%													
CCc1c(C(=O)NCCc2ccc(N3CCOCC3)cc2)oc2ccc(Cl)cc12	1.8 µM	0.7 µM	1.3 µM	1.6 µM	91%	8.1	9.64	15.98	16.83	34.46	5.77	8.92%	23.08%	2.29%	34.29%	24.53%	43.96%	31.49%
CCc1c(C(=O)NCCc2ccc(N3CCCC3)cc2)oc2ccc(Cl)cc12	4.9 µM	4.4 µM	5.6 µM	5.4 µM	89%	5.17												
Cc1c(C(=O)NCCc2ccc(N(C)C)cc2)oc2ccc(Cl)cc12	6.9 µM	6.8 µM	6.6 µM	6.9 µM	90%													
Cc1c(C(=O)N2CCC(Cc3ccccc3)CC2)oc2ccc(Cl)cc12	15.4 µM	16.4 µM	18.6 µM	16.9 µM	96%													
CCc1c(C(=O)NCCc2ccc(N(C)C)cc2)oc2ccc(Cl)cc12	4.8 µM	4.7 µM	5.5 µM	6.5 µM	85%	3.87												
COc1cccc2c1C(=O)c1c(O)c3c(c(O)c1C2=O)C[C@@](O)(C(=O)CO)C[C@@H]3O[C@H]1C[C@H](N)[C@H](O)[C@H](C)O1 [DOXORUBICIN]	1.21 µM	0.9 µM	1.41 µM	1.01 µM		7.66	10.07	17.4	13.13	33.42	5.1				22.17%			
Cc1c(C(=O)N2CCN(c3ccccc3)CC2)oc2ccc(Cl)cc12	29.5 µM	35.4 µM	36 µM	34.7 µM	92%													
